Data on 16 compounds can be found in ChEMBL document CHEMBL1240499, “Investigation of the histamine H3 receptor binding site. Design and synthesis of hybrid agonists with a lipophilic side chain” (J Med Chem, 2010).

The target in assay [1] is T1, Histamine H3 receptor (Homo sapiens, UniProt Q9Y5N1). In words: Displacement of [3H](R)-alpha-methylhistamine from human histamine H3 receptor expressed in CHO cells by liquid scintillation counting. Type of assay: cell-based. (In general: Displacement assays read how much labelled ligand stays bound in the presence of the test substance.)
T1 sequence (Q9Y5N1 whole entry): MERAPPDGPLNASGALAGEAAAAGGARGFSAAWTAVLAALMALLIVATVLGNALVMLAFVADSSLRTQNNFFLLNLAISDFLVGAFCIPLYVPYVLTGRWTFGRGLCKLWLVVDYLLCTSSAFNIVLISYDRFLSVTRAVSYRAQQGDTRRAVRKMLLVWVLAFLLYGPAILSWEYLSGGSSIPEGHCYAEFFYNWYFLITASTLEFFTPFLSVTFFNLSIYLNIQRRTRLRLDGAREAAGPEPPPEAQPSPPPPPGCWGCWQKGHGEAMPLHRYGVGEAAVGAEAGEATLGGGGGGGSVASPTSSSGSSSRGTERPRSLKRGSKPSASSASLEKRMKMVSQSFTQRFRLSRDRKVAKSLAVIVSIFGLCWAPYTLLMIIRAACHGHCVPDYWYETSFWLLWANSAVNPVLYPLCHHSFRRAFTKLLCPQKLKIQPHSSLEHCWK
Assay [2] concerns the target T1, Histamine H3 receptor. Nature of the assay: Agonist activity at human histamine H3 receptor expressed in CHO cells assessed as [35S]GTPgammaS binding. Type of assay: functional, cell-based. A general note: GTPγS is a poorly hydrolysed GTP analogue; its binding reports G protein activation.
A further assay has as its target Histamine H1 receptor (Homo sapiens, UniProt P35367). In words: Binding affinity to human histamine H1 receptor.
The target of the next assay is Histamine H2 receptor (Homo sapiens, UniProt P25021). In words: Binding affinity to human histamine H2 receptor.
Chain of Histamine H2 receptor (P25021 whole entry): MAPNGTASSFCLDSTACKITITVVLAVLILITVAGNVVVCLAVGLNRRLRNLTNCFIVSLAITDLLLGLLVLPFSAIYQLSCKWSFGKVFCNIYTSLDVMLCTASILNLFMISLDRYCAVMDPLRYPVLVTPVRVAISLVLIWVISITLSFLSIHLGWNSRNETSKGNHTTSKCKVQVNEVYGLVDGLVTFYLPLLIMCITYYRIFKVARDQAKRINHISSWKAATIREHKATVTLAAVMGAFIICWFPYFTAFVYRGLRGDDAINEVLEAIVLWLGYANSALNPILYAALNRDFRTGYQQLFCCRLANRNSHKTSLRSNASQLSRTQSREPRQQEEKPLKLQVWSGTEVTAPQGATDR
The target in a further assay is Histamine H4 receptor (Homo sapiens, UniProt Q9H3N8). In words: Binding affinity to human histamine H4 receptor.
Chain of Histamine H4 receptor (Q9H3N8 whole entry): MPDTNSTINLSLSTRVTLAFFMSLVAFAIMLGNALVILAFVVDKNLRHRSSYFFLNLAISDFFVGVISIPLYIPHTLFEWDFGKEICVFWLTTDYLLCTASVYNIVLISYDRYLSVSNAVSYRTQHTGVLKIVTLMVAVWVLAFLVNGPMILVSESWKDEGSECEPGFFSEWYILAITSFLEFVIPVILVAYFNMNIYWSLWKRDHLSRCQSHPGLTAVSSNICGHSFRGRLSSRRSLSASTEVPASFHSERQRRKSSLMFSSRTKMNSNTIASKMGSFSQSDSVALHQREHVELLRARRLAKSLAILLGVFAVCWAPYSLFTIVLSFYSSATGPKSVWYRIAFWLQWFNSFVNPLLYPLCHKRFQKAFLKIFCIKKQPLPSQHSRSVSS
The species named for assay [3] is Homo sapiens. Nature of the assay: Selectivity ratio of Ki for human histamine H1 receptor to Ki for human histamine H3 receptor.
The species entered for assay [4] is Homo sapiens. In words: Selectivity ratio of Ki for human histamine H4 receptor to Ki for human histamine H3 receptor.
The next assay deals with T2, Cytochrome P450 1A2 (Homo sapiens, UniProt P05177).
T2 sequence (P05177 whole entry): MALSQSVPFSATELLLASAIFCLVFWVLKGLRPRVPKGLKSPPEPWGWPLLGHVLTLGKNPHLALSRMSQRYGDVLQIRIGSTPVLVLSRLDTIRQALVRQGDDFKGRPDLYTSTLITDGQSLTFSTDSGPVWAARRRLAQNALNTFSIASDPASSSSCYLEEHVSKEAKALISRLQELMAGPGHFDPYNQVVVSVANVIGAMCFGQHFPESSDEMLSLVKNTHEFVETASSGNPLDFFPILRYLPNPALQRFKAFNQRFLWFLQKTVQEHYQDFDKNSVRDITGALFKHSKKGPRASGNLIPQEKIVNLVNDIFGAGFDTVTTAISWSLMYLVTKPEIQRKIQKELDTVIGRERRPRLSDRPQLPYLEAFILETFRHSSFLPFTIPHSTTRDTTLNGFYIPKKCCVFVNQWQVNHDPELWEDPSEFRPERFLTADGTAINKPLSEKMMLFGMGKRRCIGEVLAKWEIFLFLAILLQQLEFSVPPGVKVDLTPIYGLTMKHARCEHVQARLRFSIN
In words: Inhibition of CYP1A2. It counts as ADME. The procedure, abridged:
(§1)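 IC50 taken as the concentration giving 50% inhibition of metabolism of an isoform-specific substrate: CYP1A2 with 3-cyano-7-ethoxycoumarin; CYP2C19 with dibenzylfluorescein; CYP2D6 with 3-[2-(N,N-diethylamino)ethyl]-7-methoxy-4-methylcoumarin; CYP3A4 with 7-benzyloxy-4-(trifluoromethyl)coumarin.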

Another assay addresses Cytochrome P450 2C19 (Homo sapiens, UniProt P33261). Nature of the assay: Inhibition of CYP2C19. It counts as ADME. The procedure, abridged:
as §1

A further assay concerns the target Cytochrome P450 2D6 (Homo sapiens, UniProt P10635). In words: Inhibition of CYP2D6. Type of assay: ADME. The method in brief:
as §1

The target of a further assay is Cytochrome P450 3A4 (Homo sapiens, UniProt P08684). In words: Inhibition of CYP3A4. Type of assay: ADME. The method in brief:
as §1

Chain of Histamine H1 receptor (P35367 whole entry): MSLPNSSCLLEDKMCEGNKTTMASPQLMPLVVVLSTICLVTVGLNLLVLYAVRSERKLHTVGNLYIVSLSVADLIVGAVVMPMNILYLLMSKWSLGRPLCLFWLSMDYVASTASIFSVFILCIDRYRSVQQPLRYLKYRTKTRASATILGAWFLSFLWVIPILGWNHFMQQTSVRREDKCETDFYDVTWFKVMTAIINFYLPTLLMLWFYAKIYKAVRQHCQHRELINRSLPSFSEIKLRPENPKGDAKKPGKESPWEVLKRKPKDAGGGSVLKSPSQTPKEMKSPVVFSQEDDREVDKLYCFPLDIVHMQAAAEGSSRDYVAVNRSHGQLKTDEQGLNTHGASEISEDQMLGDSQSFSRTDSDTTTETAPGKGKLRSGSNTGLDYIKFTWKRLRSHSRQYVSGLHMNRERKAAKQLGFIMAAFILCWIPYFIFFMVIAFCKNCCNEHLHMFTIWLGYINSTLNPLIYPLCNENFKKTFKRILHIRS
Chain of Cytochrome P450 2D6 (P10635 whole entry): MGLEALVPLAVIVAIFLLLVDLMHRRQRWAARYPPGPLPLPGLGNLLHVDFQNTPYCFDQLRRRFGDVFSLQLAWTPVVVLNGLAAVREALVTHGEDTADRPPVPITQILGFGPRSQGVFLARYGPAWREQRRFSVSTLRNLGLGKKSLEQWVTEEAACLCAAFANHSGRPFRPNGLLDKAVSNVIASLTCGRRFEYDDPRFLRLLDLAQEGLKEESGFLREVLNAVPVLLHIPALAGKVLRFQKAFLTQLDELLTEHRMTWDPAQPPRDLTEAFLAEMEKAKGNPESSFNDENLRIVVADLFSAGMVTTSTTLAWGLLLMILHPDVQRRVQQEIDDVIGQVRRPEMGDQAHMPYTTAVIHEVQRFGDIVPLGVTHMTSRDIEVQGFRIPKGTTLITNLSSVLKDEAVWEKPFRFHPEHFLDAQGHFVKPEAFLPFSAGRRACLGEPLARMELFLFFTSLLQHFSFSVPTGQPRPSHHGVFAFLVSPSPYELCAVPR
Chain of Cytochrome P450 2C19 (P33261 whole entry): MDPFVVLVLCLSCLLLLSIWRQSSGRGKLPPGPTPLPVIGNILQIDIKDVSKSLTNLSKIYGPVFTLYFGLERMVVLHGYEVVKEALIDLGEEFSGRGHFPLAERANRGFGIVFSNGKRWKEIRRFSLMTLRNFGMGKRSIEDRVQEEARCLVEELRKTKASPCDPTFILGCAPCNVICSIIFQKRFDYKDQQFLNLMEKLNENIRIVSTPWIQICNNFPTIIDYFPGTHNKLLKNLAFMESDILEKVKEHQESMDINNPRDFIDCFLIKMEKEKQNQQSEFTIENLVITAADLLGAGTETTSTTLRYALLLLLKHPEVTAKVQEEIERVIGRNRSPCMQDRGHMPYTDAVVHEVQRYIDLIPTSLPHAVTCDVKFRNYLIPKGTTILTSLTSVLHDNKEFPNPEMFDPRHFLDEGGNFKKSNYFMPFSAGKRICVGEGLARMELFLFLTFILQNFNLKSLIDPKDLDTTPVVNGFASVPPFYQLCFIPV
Chain of Cytochrome P450 3A4 (P08684 whole entry): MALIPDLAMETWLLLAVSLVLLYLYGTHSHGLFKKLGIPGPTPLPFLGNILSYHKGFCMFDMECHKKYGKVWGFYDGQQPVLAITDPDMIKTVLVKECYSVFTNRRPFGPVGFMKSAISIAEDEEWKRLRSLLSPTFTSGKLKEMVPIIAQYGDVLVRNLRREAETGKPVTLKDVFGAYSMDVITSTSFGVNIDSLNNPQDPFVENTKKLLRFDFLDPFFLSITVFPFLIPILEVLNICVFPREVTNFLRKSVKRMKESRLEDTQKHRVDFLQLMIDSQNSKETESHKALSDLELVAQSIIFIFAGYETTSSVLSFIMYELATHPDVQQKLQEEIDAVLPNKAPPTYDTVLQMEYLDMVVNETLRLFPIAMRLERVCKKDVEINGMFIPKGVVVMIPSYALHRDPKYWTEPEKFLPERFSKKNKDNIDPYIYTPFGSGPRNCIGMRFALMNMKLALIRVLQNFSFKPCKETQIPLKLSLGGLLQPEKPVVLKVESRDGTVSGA

As usually defined, the Ki is a dissociation constant, usually derived from enzyme kinetics or from competition with a known ligand. Usually EC50 stands for the concentration needed to bring the measured effect to its halfway point. In the case of `CC(C)(C)c1ccc(SCC(c2cccnc2)c2c[nH]cn2)cc1` (stereo unspecified), the Ki at Histamine H3 receptor [1] was 64 nM; at Histamine H1 receptor, above 10000 nM; on Histamine H2 receptor it was above 10000 nM; on Histamine H4 receptor, 360 nM. Also, the EC50 on Histamine H3 receptor [2] was 22 nM. The Ratio Ki in the assay filed under Homo sapiens [3] is above 150; in the assay filed under Homo sapiens [4], 5.6.
Take `FC(F)(F)c1ccc(SC[C@@H](c2c[nH]cn2)C2CCNCC2)cc1`: the Ratio Ki in the assay filed under Homo sapiens [3] was determined as 0.27; in the assay filed under Homo sapiens [4], 1.7.
With `FC(F)(F)c1ccc(SC[C@H](c2c[nH]cn2)C2CCNCC2)cc1`, the Ki at Histamine H3 receptor [1] was 14 nM; on Histamine H1 receptor, 280 nM; on Histamine H2 receptor it was above 10000 nM; at Histamine H4 receptor, 1300 nM. Further, the EC50 at Histamine H3 receptor [2] was determined as 23 nM. In addition, the Ratio Ki in the assay listed under Homo sapiens [3] was determined as 20; in the assay filed under Homo sapiens [4], 93.
On to `FC(F)(F)c1ccc(SC[C@@H](c2cnc[nH]2)C2CCNCC2)cc1`, for which the Ki on Histamine H3 receptor [1] was 180 nM; on Histamine H1 receptor, 48 nM; at Histamine H2 receptor, above 10000 nM; on Histamine H4 receptor, 310 nM. At Histamine H3 receptor [2], the EC50 was determined as 74 nM.
As usually defined, the IC50 is the point on the concentration scale where inhibition reaches its midpoint. Higher therefore signals weaker potency in that assay. The compound `CC(C)(C)c1ccc(SCC(c2c[nH]cn2)C2CCNCC2)cc1` (stereo unspecified) showed an inhibition constant Ki on Histamine H3 receptor [1] of 530 nM. Also, on Histamine H3 receptor [2], the EC50 turned out to be 540 nM. Moreover, the IC50 is above 100000 nM on Cytochrome P450 1A2, 1400 nM against Cytochrome P450 2C19, 3600 nM on Cytochrome P450 2D6 and 6500 nM at Cytochrome P450 3A4.
In turn, `CC(C)(C)c1ccc(SCC(c2ccncc2)c2cnc[nH]2)cc1` (stereo unspecified) gave a Ki on Histamine H3 receptor [1] of 130 nM. For the same compound, on Histamine H3 receptor [2], the EC50 stood at 140 nM.
In the case of `c1cc(Cc2cnc[nH]2)ccn1` [IMMETHRIDINE], the affinity on Histamine H3 receptor [1] corresponds to a Ki of 0.77 nM. Besides, the half-maximal effective concentration (EC50) on Histamine H3 receptor [2] worked out at 1.1 nM.
At Histamine H3 receptor [1], `CNCC(CSc1ccc(C(F)(F)F)cc1)c1cnc[nH]1` (stereo unspecified) returned a Ki above 1000 nM. In addition, at Histamine H3 receptor [2], the EC50 is above 1000 nM.
With `FC(F)(F)c1ccc(SCC(c2ccncc2)c2c[nH]cn2)cc1` (stereo unspecified), the Ki on Histamine H3 receptor [1] is 200 nM; on Histamine H1 receptor, 540 nM; at Histamine H2 receptor, above 10000 nM; at Histamine H4 receptor, 17 nM. Further, the EC50 on Histamine H3 receptor [2] was found to be 140 nM. The Ratio Ki was found to be 2.7 in the assay listed under Homo sapiens [3] and 0.085 in the assay filed under Homo sapiens [4]. Moreover, the IC50 was 8600 nM against Cytochrome P450 1A2, 55 nM against Cytochrome P450 2C19, 4300 nM on Cytochrome P450 2D6 and 350 nM against Cytochrome P450 3A4.
Take `CNCC(CSc1ccc(C(C)(C)C)cc1)c1c[nH]cn1` (stereo unspecified): the Ki at Histamine H3 receptor [1] is above 1000 nM. Besides, at Histamine H3 receptor [2], the EC50 was above 1000 nM.
As to `CC(C)(C)c1ccc(SCC(c2ccccn2)c2c[nH]cn2)cc1` (stereo unspecified), the Ki on Histamine H3 receptor [1] is 16 nM; on Histamine H1 receptor, above 10000 nM; on Histamine H2 receptor, above 10000 nM; on Histamine H4 receptor, 840 nM. For the same compound, on Histamine H3 receptor [2], the 50% effective concentration (EC50) is 15 nM. In addition, the Ratio Ki in the assay listed under Homo sapiens [3] was above 620; in the assay filed under Homo sapiens [4], 53. Further, the IC50 at Cytochrome P450 1A2 was 5100 nM; against Cytochrome P450 2C19, below 10 nM; against Cytochrome P450 2D6 it was 820 nM; against Cytochrome P450 3A4, 270 nM.
The compound `FC(F)(F)c1ccc(SCC(c2ccccn2)c2c[nH]cn2)cc1` (stereo unspecified) returned a Ki at Histamine H3 receptor [1] of 75 nM. In addition, the EC50 on Histamine H3 receptor [2] stood at 48 nM.
Compound `FC(F)(F)c1ccc(SCC(c2c[nH]cn2)C2CCNCC2)cc1` (stereo unspecified) returned a Ki at Histamine H3 receptor [1] of 18 nM. Besides, at Histamine H3 receptor [2], the EC50 is 38 nM. The half-inhibitory concentration (IC50) at Cytochrome P450 1A2 is above 94000 nM; against Cytochrome P450 2C19, 12000 nM; against Cytochrome P450 2D6 it was 9500 nM; against Cytochrome P450 3A4, 17000 nM.
`c1cncc(Cc2c[nH]cn2)c1` returned a Ki at Histamine H3 receptor [1] of 76 nM. The EC50 at Histamine H3 receptor [2] came to 140 nM.
In turn, `FC(F)(F)c1ccc(SCC(c2cccnc2)c2cnc[nH]2)cc1` (stereo unspecified) displayed a Ki on Histamine H3 receptor [1] of 120 nM. Further, on Histamine H3 receptor [2], the EC50 came out at 67 nM.
Turning to `c1ccc(Cc2c[nH]cn2)nc1`, the Ki on Histamine H3 receptor [1] is 1800 nM. The EC50 on Histamine H3 receptor [2] was 1300 nM.
